Assays:
[1] = test system: Strongylocentrotus purpuratus; assay: Desensitization of NAADP receptor in Strongylocentrotus purpuratus egg homogenates assessed as inhibition of NAADP-induced Ca2+ release pre-treated for 7 mins before NAADP addition by Fluo-3 dye based fluorometric assay relative to NAADP
Method in brief: (§1)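 S. purpuratus egg homogenates pretreated 7 min with varying analogue concentrations, then challenged with saturating NAADP (1 μM); Ca2+ release read by fluo-3 fluorescence (ex 490/em 535 nm); IC50 for inhibition of release from concentration–response, triplicate, reported ± SEM with n; fold values relative to NAADP.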

[2] = test system: Strongylocentrotus purpuratus; assay: Activation of NAADP receptor in Strongylocentrotus purpuratus egg homogenates assessed as Ca2+ release by Fluo-3 dye based fluorometric assay relative to NAADP
Method in brief: (§2)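 Egg homogenate microsomes from S. purpuratus loaded with Ca2+ in presence of ATP and 3 μM fluo-3; analogue added at a range of concentrations and released Ca2+ read as fluorescence increase (excitation 490 nm, emission 535 nm) on a plate reader; pH 7.2; triplicate; EC50 from concentration–response; fold values relative to NAADP.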

[3] = Desensitization of NAADP receptor in Strongylocentrotus purpuratus egg homogenates assessed as inhibition of NAADP-induced Ca2+ release pre-treated for 7 mins before NAADP addition by Fluo-3 dye based fluorometric assay; method in brief: as §1
[4] = Activation of NAADP receptor in Strongylocentrotus purpuratus egg homogenates assessed as Ca2+ release by Fluo-3 dye based fluorometric assay; method in brief: as §2
[5] = Displacement of [32P]NAADP from NAADP receptor in Strongylocentrotus purpuratus egg homogenates incubated for 90 mins by liquid scintillation counting method
Method in brief: (§3)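 Competition binding in filter plates: S. purpuratus egg homogenate incubated 90 min simultaneously with 0.2 nM [32P]NAADP and seven concentrations of test ligand; filtered, washed, filter-bound radioactivity counted by liquid scintillation; IC50 ± SEM with n; fold values relative to NAADP.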

[6] = test system: Strongylocentrotus purpuratus; assay: Displacement of [32P]NAADP from NAADP receptor in Strongylocentrotus purpuratus egg homogenates incubated for 90 mins by liquid scintillation counting method relative to NAADP; method in brief: as §3
[7] = test system: Strongylocentrotus purpuratus; assay: Ratio of activation of NAADP receptor in Strongylocentrotus purpuratus egg homogenates by Ca2+ release assay to IC50 for NAADP receptor in Strongylocentrotus purpuratus egg homogenates by [32P]NAADP binding assay
[8] = test system: Strongylocentrotus purpuratus; assay: Ratio of activation of NAADP receptor in Strongylocentrotus purpuratus egg homogenates by Ca2+ release assay to IC50 for desensitization of NAADP receptor in Strongylocentrotus purpuratus egg homogenates by Ca2+ release assay
[9] = Activation of NAADP receptor in sea urchin egg homogenates assessed as Ca2+ release; format: tissue-based, Echinoidea; method in brief: as §2

Ratio EC50 [2] | EC50 [4] [µM] | IC50 [5] [µM] | Ratio IC50 [6] | Ratio [7] | EC50 [9] [µM] | SMILES | Ratio IC50 [1] | IC50 [3] [µM] | Ratio [8]
27.5 | 0.709 | 0.0157 | 42.4 | – | – | Nc1ncnc2c1nc(Br)n2[C@@H]1O[C@H](COP(=O)([O-])OP(=O)(O)OC[C@@H]2O[C@H]([n+]3cccc(C(=O)O)c3)[C@@H](O)[C@H]2O)[C@@H](O)[C@H]1OP(=O)(O)O | 32.6 | 0.0153 | –
> 33300 | > 1000 | > 1000 | > 2e+06 | – | – | NCCCc1cc(C(=O)O)c[n+]([C@H]2O[C@@H](COP(=O)(O)OP(=O)([O-])OC[C@H]3O[C@@H](n4cnc5c(N)ncnc54)[C@H](OP(=O)(O)O)[C@@H]3O)[C@H](O)[C@@H]2O)c1 | 1.43e+06 | 674 | –
172 | 4.43 | 0.049 | 132 | – | – | Nc1ncnc2c1ncn2[C@@H]1O[C@H](COP(=O)([O-])OP(=O)(O)OC[C@@H]2O[C@H]([n+]3cc(CCCO)cc(C(=O)O)c3)[C@@H](O)[C@H]2O)[C@@H](O)[C@H]1OP(=O)(O)O | 260 | 0.122 | –
52800 | 1360 | 0.372 | 1000 | – | – | [N-]=[N+]=Nc1cc(C(=O)O)c[n+]([C@H]2O[C@@H](COP(=O)(O)OP(=O)([O-])OC[C@H]3O[C@@H](n4c(Br)nc5c(N)ncnc54)[C@H](OP(=O)(O)O)[C@@H]3O)[C@H](O)[C@@H]2O)c1 | 1220 | 0.576 | –
74.9 | 1.93 | 0.0189 | 51 | – | – | Nc1ncnc2c1ncn2[C@@H]1O[C@H](COP(=O)([O-])OP(=O)(O)OC[C@@H]2O[C@H]([n+]3cc(O)cc(C(=O)O)c3)[C@@H](O)[C@H]2O)[C@@H](O)[C@H]1OP(=O)(O)O | 49.1 | 0.0231 | –
1.8 | 0.0477 | 0.0007 | 1.9 | – | – | [N-]=[N+]=Nc1nc2c(N)ncnc2n1[C@@H]1O[C@H](COP(=O)([O-])OP(=O)(O)OC[C@@H]2O[C@H]([n+]3cccc(C(=O)O)c3)[C@@H](O)[C@H]2O)[C@@H](O)[C@H]1OP(=O)(O)O | 1.3 | 0.0006 | –
5.9 | 0.151 | 0.0068 | 18.4 | 100 | – | CSc1cc(C(=O)O)c[n+]([C@H]2O[C@@H](COP(=O)(O)OP(=O)([O-])OC[C@H]3O[C@@H](n4cnc5c(N)ncnc54)[C@H](OP(=O)(O)O)[C@@H]3O)[C@H](O)[C@@H]2O)c1 | 8.9 | 0.0042 | 100
– | 0.0258 | 0.00037 | – | – | 0.02 | Nc1ncnc2c1ncn2[C@@H]1O[C@H](COP(=O)(O)OP(=O)(O)OC[C@@H]2O[C@H]([n+]3cccc(C(=O)[O-])c3)[C@@H](O)[C@H]2O)[C@@H](O)[C@H]1OP(=O)(O)O [NICOTINIC ACID ADENINE DINUCLEOTIDE PHOSPHATE] | – | 0.00047 | –
1190 | 30.7 | 0.0563 | 152 | – | – | [N-]=[N+]=NCCCc1cc(C(=O)O)c[n+]([C@H]2O[C@@H](COP(=O)(O)OP(=O)([O-])OC[C@H]3O[C@@H](n4cnc5c(N)ncnc54)[C@H](OP(=O)(O)O)[C@@H]3O)[C@H](O)[C@@H]2O)c1 | 97 | 0.0456 | –
6200 | 160 | 3.27 | 8840 | – | – | CC(C)(C)OC(=O)NCCCc1cc(C(=O)O)c[n+]([C@H]2O[C@@H](COP(=O)(O)OP(=O)([O-])OC[C@H]3O[C@@H](n4cnc5c(N)ncnc54)[C@H](OP(=O)(O)O)[C@@H]3O)[C@H](O)[C@@H]2O)c1 | 2000 | 0.942 | –
24.3 | 0.626 | 0.015 | 40.5 | – | – | CC(=O)Nc1cc(C(=O)O)c[n+]([C@H]2O[C@@H](COP(=O)(O)OP(=O)([O-])OC[C@H]3O[C@@H](n4cnc5c(N)ncnc54)[C@H](OP(=O)(O)O)[C@@H]3O)[C@H](O)[C@@H]2O)c1 | 45.7 | 0.0215 | –
1620 | 41.7 | 1.8 | 4880 | – | – | CC(=O)NCCCc1cc(C(=O)O)c[n+]([C@H]2O[C@@H](COP(=O)(O)OP(=O)([O-])OC[C@H]3O[C@@H](n4cnc5c(N)ncnc54)[C@H](OP(=O)(O)O)[C@@H]3O)[C@H](O)[C@@H]2O)c1 | 2620 | 1.23 | –
